Data reported in ChEMBL document CHEMBL2331438, “An efficient domino reaction in ionic liquid: synthesis and biological evaluation of some pyrano- and thiopyrano-fused heterocycles” (2013).
≈ marks a conversion by molar mass, not a printed value.

Key:
Streptococcus pneumoniae = experiment: Antibacterial activity against Streptococcus pneumoniae MTCC 1936 after 24 hrs by broth microdilution method; assay type: functional
Candida albicans = experiment: Antifungal activity against Candida albicans MTCC 227 after 48 hrs by broth microdilution method; assay type: functional
[1] = system: Mycobacterium tuberculosis; experiment: Antimycobacterial activity against Mycobacterium tuberculosis H37Rv at 250 ug/ml; assay type: functional
In short: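 M. tuberculosis H37Rv tested on L.J. (Löwenstein–Jensen) medium.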

[2] = Antioxidant activity assessed as ascorbic acid equivalent ferric ion reducing activity per 100 gram at 200 ug/ml by FRAP assay; assay type: functional
Aspergillus fumigatus = experiment: Antifungal activity against Aspergillus fumigatus MTCC 3008 after 48 hrs by broth microdilution method; assay type: functional
Bacillus subtilis = experiment: Antibacterial activity against Bacillus subtilis MTCC 441 after 24 hrs by broth microdilution method; assay type: functional
Vibrio cholerae = experiment: Antibacterial activity against Vibrio cholerae MTCC 3906 after 24 hrs by broth microdilution method; assay type: functional
Salmonella typhi = experiment: Antibacterial activity against Salmonella typhi MTCC 98 after 24 hrs by broth microdilution method; assay type: functional, Salmonella enterica subsp. enterica serovar Typhi
Clostridium tetani = experiment: Antibacterial activity against Clostridium tetani MTCC 449 after 24 hrs by broth microdilution method; assay type: functional
Escherichia coli = experiment: Antibacterial activity against Escherichia coli MTCC 443 after 24 hrs by broth microdilution method; assay type: functional
[3] = Salmonella enterica, MTCC 98, 24 h

Compound | MIC (Streptococcus pneumoniae; MTCC 1936, 24 h) [µg/mL] | MIC (Candida albicans; MTCC 227, 48 h) [µg/mL] | inhibition at 250 µg/mL [1] [%] | Activity [2] [mmol] | MIC (Aspergillus fumigatus; MTCC 3008, 48 h) [µg/mL] | MIC (Bacillus subtilis; MTCC 441, 24 h) [µg/mL] | MIC (Vibrio cholerae; MTCC 3906, 24 h) [µg/mL] | MIC (Salmonella typhi; [3]) [µg/mL] | MIC (Clostridium tetani; MTCC 449, 24 h) [µg/mL] | MIC (Escherichia coli; MTCC 443, 24 h) [µg/mL] | MIC (Streptococcus pneumoniae) [µg/mL] | MIC (Bacillus subtilis) [µg/mL] | MIC (Vibrio cholerae) [µg/mL] | MIC (Salmonella typhi; Salmonella enterica subsp. enterica serovar Typhi) [µg/mL] | MIC (Clostridium tetani) [µg/mL] | MIC (Escherichia coli) [µg/mL] | MIC (Candida albicans) [µg/mL] | MIC (Aspergillus fumigatus) [µg/mL]
Cc1nn(-c2ccc(Cl)c(Cl)c2)c2c1[C@@H]1c3c(ccc4c(C)cc(=O)oc34)OC[C@@H]1CO2 | 250 (≈ 533 µM) | 500 (≈ 1070 µM) | 20 | 120 | 500 (≈ 1070 µM) | 250 (≈ 533 µM) | 125 (≈ 266 µM) | 250 (≈ 533 µM) | 100 (≈ 213 µM) | 250 (≈ 533 µM) |  |  |  |  |  |  |  | 
GENTAMICIN |  |  |  |  |  |  |  |  |  |  | 0.5 | 1 | 5 | 5 | 5 | 0.05 |  | 
CC1(C)S[C@@H]2[C@H](NC(=O)[C@H](N)c3ccccc3)C(=O)N2[C@H]1C(=O)O [AMPICILLIN] | 100 (≈ 286 µM) |  |  |  |  | 250 (≈ 715 µM) | 100 (≈ 286 µM) | 100 (≈ 286 µM) | 250 (≈ 715 µM) | 100 (≈ 286 µM) |  |  |  |  |  |  |  | 
Cc1nn(-c2cccc(Cl)c2)c2c1[C@@H]1c3cc4cccc(C)c4nc3SC[C@@H]1C(C)(C)O2 (single isomer, unassigned) | 100 (≈ 216 µM) | 500 (≈ 1080 µM) | 91 | 18.2 | 500 (≈ 1080 µM) | 200 (≈ 433 µM) | 100 (≈ 216 µM) | 250 (≈ 541 µM) | 1000 (≈ 2160 µM) | 150 (≈ 325 µM) |  |  |  |  |  |  |  | 
O=C(O)c1cn(C2CC2)c2cc(N3CCNCC3)c(F)cc2c1=O [CIPROFLOXACIN] | 50 (≈ 151 µM) |  |  |  |  |  | 25 (≈ 75.4 µM) | 25 (≈ 75.4 µM) |  | 25 (≈ 75.4 µM) |  |  |  |  |  |  |  | 
Cc1nn(-c2ccccc2Cl)c2c1[C@@H]1c3c(ccc4c(C)cc(=O)oc34)OC[C@@H]1C(C)(C)O2 | 250 (≈ 540 µM) | 1000 (≈ 2160 µM) | 40 | 210 | 200 (≈ 432 µM) | 100 (≈ 216 µM) | 250 (≈ 540 µM) | 125 (≈ 270 µM) | 250 (≈ 540 µM) | 125 (≈ 270 µM) |  |  |  |  |  |  |  | 
O=C(N[C@H](CO)[C@H](O)c1ccc([N+](=O)[O-])cc1)C(Cl)Cl [CHLORAMPHENICOL] | 50 (≈ 155 µM) |  |  |  |  | 50 (≈ 155 µM) | 50 (≈ 155 µM) | 50 (≈ 155 µM) | 50 (≈ 155 µM) | 50 (≈ 155 µM) |  |  |  |  |  |  |  | 
Cc1ccc(-n2nc(C)c3c2OC(C)(C)[C@H]2COc4ccc5c(C)cc(=O)oc5c4[C@@H]32)cc1 | 100 (≈ 226 µM) | 250 (≈ 565 µM) | 32 | 240 | 250 (≈ 565 µM) | 250 (≈ 565 µM) | 500 (≈ 1130 µM) | 250 (≈ 565 µM) | 250 (≈ 565 µM) | 100 (≈ 226 µM) |  |  |  |  |  |  |  | 
Cc1nn(-c2ccccc2Cl)c2c1[C@@H]1c3cc4cccc(C)c4nc3SC[C@@H]1CO2 | 100 (≈ 230 µM) | 500 (≈ 1150 µM) | 29 | 147 | 250 (≈ 576 µM) | 125 (≈ 288 µM) | 200 (≈ 461 µM) | 250 (≈ 576 µM) | 125 (≈ 288 µM) | 250 (≈ 576 µM) |  |  |  |  |  |  |  | 
Cc1cc(=O)oc2c3c(ccc12)OC[C@H]1[C@@H]3c2c(-c3ccccc3)nn(-c3ccccc3)c2OC1(C)C | 125 (≈ 255 µM) | 1000 (≈ 2040 µM) | 80 | 160 | > 1000 | 200 (≈ 408 µM) | 125 (≈ 255 µM) | 100 (≈ 204 µM) | 100 (≈ 204 µM) | 125 (≈ 255 µM) |  |  |  |  |  |  |  | 
COC1=CC(=O)C[C@@H](C)[C@]12Oc1c(Cl)c(OC)cc(OC)c1C2=O [GRISEOFULVIN] |  | 500 (≈ 1420 µM) |  |  | 100 (≈ 283 µM) |  |  |  |  |  |  |  |  |  |  |  |  | 
Cc1nn(-c2cc(Cl)ccc2Cl)c2c1[C@@H]1c3c(ccc4c(C)cc(=O)oc34)OC[C@@H]1C(C)(C)O2 | 100 (≈ 201 µM) | 500 (≈ 1010 µM) |  | 187 | 500 (≈ 1010 µM) | 100 (≈ 201 µM) |  |  |  | 100 (≈ 201 µM) |  |  |  |  |  |  |  | 
NYSTATIN |  |  |  |  |  |  |  |  |  |  |  |  |  |  |  |  | 100 | 100
CCn1cc(C(=O)O)c(=O)c2cc(F)c(N3CCNCC3)cc21 [NORFLOXACIN] | 10 (≈ 31.3 µM) |  |  |  |  | 100 (≈ 313 µM) | 10 (≈ 31.3 µM) | 10 (≈ 31.3 µM) | 50 (≈ 157 µM) | 10 (≈ 31.3 µM) |  |  |  |  |  |  |  | 
Cc1nn(-c2cc(Cl)ccc2Cl)c2c1[C@@H]1c3cc4ccccc4nc3SC[C@@H]1CO2 | 200 (≈ 440 µM) | 500 (≈ 1100 µM) |  | 158 | > 1000 | 100 (≈ 220 µM) |  |  |  | 250 (≈ 550 µM) |  |  |  |  |  |  |  | 
